{"source": "ChEMBL document CHEMBL3098025", "about": "“Optimization of potency and pharmacokinetics of tricyclic indole derived inhibitors of HCV NS5B polymerase. Identification of ester prodrugs with improved oral pharmacokinetics” (Bioorg Med Chem, 2014)", "key": {"[1]": {"test": "Inhibition of HCV1b NS5B polymerase", "parameters": "species or system Hepatitis C virus subtype 1b"}, "Hepatitis C virus": {"tested_on": "Hepatitis C virus", "test": "Antiviral activity against HCV1b assessed as inhibition of viral replication", "assay_type": "functional, organism-based, Hepacivirus hominis", "conditions": "genotype 1b", "procedure,_shortened": "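In the cell-based HCV replicon assay, viral RNA levels were measured. EC50 is the concentration giving a 50% reduction in replicon RNA.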"}, "Rattus norvegicus [2]": {"tested_on": "Rattus norvegicus", "test": "Prodrug conversion in Sprague-Dawley rat assessed as AUC (0 to 6 hrs) of parent compound level at 10 mg/kg, po", "assay_type": "ADME, organism-based", "parameters": "time < 6 hr, dose 10 mg/kg, route oral", "conditions": "in vivo", "procedure,_shortened": "(§1)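 Sprague Dawley rats received esters orally at 10 mg/kg in 0.4% methylcellulose, given as trifluoroacetate salts. Plasma levels of both the intact ester prodrug and the acid metabolite were measured. AUC was integrated over 0–6 h after dosing.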"}, "Rattus norvegicus [3]": {"tested_on": "Rattus norvegicus", "test": "Prodrug conversion in Sprague-Dawley rat assessed as AUC (0 to 6 hrs) of 6-((6-Chloro-1H-benzo[d]imidazol-5-yl)methyl)-4-fluoro-8-(2-oxo-1,2-dihydropyridin-3-yl)-6H-furo[2,3-e]indole-7-carboxylic acid level at 10 mg/kg, po", "assay_type": "ADME, organism-based", "parameters": "time < 6 hr, dose 10 mg/kg, route oral", "conditions": "in vivo", "procedure,_shortened": "as §1"}, "Rattus norvegicus [4]": {"tested_on": "Rattus norvegicus", "test": "Prodrug conversion in Sprague-Dawley rat assessed as AUC (0 to 24 hrs) of 6-((2-Aminoquinolin-4-yl)methyl)-4-fluoro-8-(2-oxo-1,2-dihydropyridin-3-yl)-6H-furo[2,3-e]indole-7-carboxylic acid level at 10 mg/kg, po", "assay_type": "ADME, organism-based", "parameters": "time < 24 hr, dose 10 mg/kg, route oral", "conditions": "in vivo", "procedure,_shortened": "(§2)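 Dimethylaminoethyl ester prodrugs were dosed orally to rats at 10 mg/kg in 0.4% methylcellulose.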"}, "Cynomolgus monkey [5]": {"tested_on": "Cynomolgus monkey", "test": "Prodrug conversion in cynomolgus monkey assessed as AUC (0 to 24 hrs) of 6-((2-Aminoquinolin-4-yl)methyl)-4-fluoro-8-(2-oxo-1,2-dihydropyridin-3-yl)-6H-furo[2,3-e]indole-7-carboxylic acid level at 3 mg/kg, po", "assay_type": "ADME, organism-based, Macaca fascicularis", "parameters": "time < 24 hr, dose 3 mg/kg, route oral", "conditions": "in vivo"}, "Rattus norvegicus [6]": {"tested_on": "Rattus norvegicus", "test": "Prodrug conversion in Sprague-Dawley rat assessed as AUC (0 to 24 hrs) of 4-Fluoro-6-((6-fluoro-1H-benzo[d]imidazol-5-yl)methyl)-8-(2-oxo-1,2-dihydropyridin-3-yl)-6H-furo[2,3-e]indole-7-carboxylic acid level at 10 mg/kg, po", "assay_type": "ADME, organism-based", "parameters": "time < 24 hr, dose 10 mg/kg, route oral", "conditions": "in vivo", "procedure,_shortened": "as §2"}, "Cynomolgus monkey [7]": {"tested_on": "Cynomolgus monkey", "test": "Prodrug conversion in cynomolgus monkey assessed as AUC (0 to 24 hrs) of 4-Fluoro-6-((6-fluoro-1H-benzo[d]imidazol-5-yl)methyl)-8-(2-oxo-1,2-dihydropyridin-3-yl)-6H-furo[2,3-e]indole-7-carboxylic acid level at 3 mg/kg, po", "assay_type": "ADME, organism-based, Macaca fascicularis", "parameters": "time < 24 hr, dose 3 mg/kg, route oral", "conditions": "in vivo"}, "[8]": {"test": "AUC (0 to 6 hrs) in Sprague-Dawley rat at 10 mg/kg, po", "assay_type": "ADME, organism-based", "parameters": "time < 6 hr, dose 10 mg/kg, route oral", "conditions": "plasma", "procedure,_shortened": "as §1"}, "Cynomolgus monkey [9]": {"tested_on": "Cynomolgus monkey", "test": "Prodrug conversion in cynomolgus monkey assessed as AUC (0 to 24 hrs) of 6-((3-Amino-6-fluoro-1H-indazol-5-yl)methyl)-4-fluoro-8-(2-oxo-1,2-dihydropyridin-3-yl)-6H-furo[2,3-e]indole-7-carboxylic acid level at 3 mg/kg, po", "assay_type": "ADME, organism-based, Macaca fascicularis", "parameters": "time < 24 hr, dose 3 mg/kg, route oral", "conditions": "in vivo"}, "Rattus norvegicus [10]": {"tested_on": "Rattus norvegicus", "test": "Prodrug conversion in Sprague-Dawley rat assessed as AUC (0 to 24 hrs) of 6-((3-Amino-6-fluoro-1H-indazol-5-yl)methyl)-4-fluoro-8-(2-oxo-1,2-dihydropyridin-3-yl)-6H-furo[2,3-e]indole-7-carboxylic acid level at 10 mg/kg, po", "assay_type": "ADME, organism-based", "parameters": "time < 24 hr, dose 10 mg/kg, route oral", "conditions": "in vivo", "procedure,_shortened": "as §2"}, "Liver microsome [11]": {"tested_on": "Liver microsome", "test": "Metabolic stability in human liver microsomes assessed as oxidation", "assay_type": "ADME"}, "Liver microsome [12]": {"tested_on": "Liver microsome", "test": "Metabolic stability in human liver microsomes assessed as glutathione adduct formation", "assay_type": "ADME"}, "Plasma": {"tested_on": "Plasma", "test": "Metabolic stability in po dosed Sprague-Dawley rat plasma assessed as glutathione adduct formation", "assay_type": "ADME, organism-based", "conditions": "in vivo", "procedure,_shortened": "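Plasma samples from the full rat PK study (oral, 3 mg/kg) were analysed for metabolites, including glutathione adducts.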"}, "[13]": {"test": "Oral bioavailability in Sprague-Dawley rat at 3 mg/kg", "assay_type": "ADME, organism-based", "conditions": "in vivo"}, "Cynomolgus monkey [14]": {"tested_on": "Cynomolgus monkey", "test": "Prodrug conversion in cynomolgus monkey assessed as AUC (0 to 24 hrs) of 4-Fluoro-6-((6-methyl-1H-indazol-5-yl)methyl)-8-(2-oxo-1,2-dihydropyridin-3-yl)-6H-furo[2,3-e]indole-7-carboxylic acid level at 3 mg/kg, po", "assay_type": "ADME, organism-based, Macaca fascicularis", "parameters": "time < 24 hr, dose 3 mg/kg, route oral", "conditions": "in vivo"}, "Rattus norvegicus [15]": {"tested_on": "Rattus norvegicus", "test": "Prodrug conversion in Sprague-Dawley rat assessed as AUC (0 to 24 hrs) of 4-Fluoro-6-((6-methyl-1H-indazol-5-yl)methyl)-8-(2-oxo-1,2-dihydropyridin-3-yl)-6H-furo[2,3-e]indole-7-carboxylic acid level at 10 mg/kg, po", "assay_type": "ADME, organism-based", "parameters": "time < 24 hr, dose 10 mg/kg, route oral", "conditions": "in vivo", "procedure,_shortened": "as §2"}, "[16]": {"test": "AUC (0 to 6 hrs) in cynomolgus monkey at 3 mg/kg, po", "assay_type": "ADME, organism-based, Macaca fascicularis", "parameters": "time < 6 hr, dose 3 mg/kg, route oral", "conditions": "plasma"}}}
{"compound": "O=C(O)c1c(-c2ccc[nH]c2=O)c2c3occc3cc(F)c2n1Cc1cc(F)ccc1F", "values": [{"measurement": "IC50", "setting": "[1]", "result": 17, "unit": "nM"}, {"measurement": "EC50", "setting": "Hepatitis C virus", "result": 2600, "unit": "nM"}]}
{"compound": "O=C(O)c1c(-c2ccc[nH]c2=O)c2c3occc3c(F)cc2n1Cc1cc2c(=O)cc[nH]c2cc1F", "values": [{"measurement": "IC50", "setting": "[1]", "result": 3, "unit": "nM"}, {"measurement": "EC50", "setting": "Hepatitis C virus", "result": 7, "unit": "nM"}]}
{"compound": "CN(C)CCCOC(=O)c1c(-c2ccc[nH]c2=O)c2c3occc3c(F)cc2n1Cc1cc2[nH]cnc2cc1Cl.O=C(O)C(F)(F)F", "values": [{"measurement": "AUC", "setting": "Rattus norvegicus [2]", "result": 9.1, "unit": "µM·h"}, {"measurement": "AUC", "setting": "Rattus norvegicus [3]", "result": 0.7, "unit": "µM·h"}]}
{"compound": "O=C([O-])c1c(-c2ccc[nH]c2=O)c2c3occc3c(F)cc2n1Cc1cc2[nH]cnc2cc1Cl.[Na+]", "values": [{"measurement": "AUC", "setting": "Rattus norvegicus [3]", "result": 2.1, "unit": "µM·h"}]}
{"compound": "CN(C)CCOC(=O)c1c(-c2ccc[nH]c2=O)c2c3occc3c(F)cc2n1Cc1cc(N)nc2ccccc12.O=C(O)C(F)(F)F", "values": [{"measurement": "EC50", "setting": "Hepatitis C virus", "result": 7, "unit": "nM"}, {"measurement": "AUC", "setting": "Rattus norvegicus [4]", "result": 651, "unit": "µM·h"}, {"measurement": "AUC", "setting": "Cynomolgus monkey [5]", "result": 17, "unit": "µM·h"}]}
{"compound": "CN(C)CCOC(=O)c1c(-c2ccc[nH]c2=O)c2c3occc3c(F)cc2n1Cc1cc2[nH]cnc2cc1F.O=C(O)C(F)(F)F", "values": [{"measurement": "AUC", "setting": "Rattus norvegicus [6]", "result": 159, "unit": "µM·h"}, {"measurement": "AUC", "setting": "Cynomolgus monkey [7]", "result": 14.6, "unit": "µM·h"}, {"measurement": "EC50", "setting": "Hepatitis C virus", "result": 6, "unit": "nM"}]}
{"compound": "O=C(O)c1c(-c2ccc[nH]c2=O)c2c3occc3c(F)cc2n1Cc1ccc2nc[nH]c2c1", "values": [{"measurement": "AUC(0-t) at 6 h", "setting": "[8]", "result": 9.3, "unit": "µM·h"}, {"measurement": "IC50", "setting": "[1]", "result": 5, "unit": "nM"}, {"measurement": "EC50", "setting": "Hepatitis C virus", "result": 30, "unit": "nM"}]}
{"compound": "O=C(O)C(F)(F)F.O=C(OCCN1CCOCC1)c1c(-c2ccc[nH]c2=O)c2c3occc3c(F)cc2n1Cc1cc2[nH]cnc2cc1Cl", "values": [{"measurement": "AUC", "setting": "Rattus norvegicus [2]", "result": 0.2, "unit": "µM·h"}, {"measurement": "AUC", "setting": "Rattus norvegicus [3]", "result": 5.5, "unit": "µM·h"}]}
{"compound": "CN(C)CCOC(=O)c1c(-c2ccc[nH]c2=O)c2c3occc3c(F)cc2n1Cc1cc2c(N)n[nH]c2cc1F.O=C(O)C(F)(F)F", "values": [{"measurement": "EC50", "setting": "Hepatitis C virus", "result": 4, "unit": "nM"}, {"measurement": "AUC", "setting": "Cynomolgus monkey [9]", "result": 4.2, "unit": "µM·h"}, {"measurement": "AUC", "setting": "Rattus norvegicus [10]", "result": 118, "unit": "µM·h"}]}
{"compound": "O=C(O)c1c(-c2ccc[nH]c2=O)c2c3occc3c(F)cc2n1Cc1cc(F)ccc1F", "values": [{"measurement": "IC50", "setting": "[1]", "result": 2, "unit": "nM"}, {"measurement": "EC90", "setting": "Hepatitis C virus", "result": 90, "unit": "nM"}, {"measurement": "Stability", "setting": "Liver microsome [11]", "result": "Stable"}, {"measurement": "Stability", "setting": "Liver microsome [12]", "result": "Stable"}]}
{"compound": "NC(=O)c1ccc(F)c(Cn2c(C(=O)O)c(-c3ccc[nH]c3=O)c3c4occc4c(F)cc32)c1", "values": [{"measurement": "AUC(0-t) at 6 h", "setting": "[8]", "result": 1.7, "unit": "µM·h"}, {"measurement": "IC50", "setting": "[1]", "result": 4, "unit": "nM"}, {"measurement": "EC50", "setting": "Hepatitis C virus", "result": 15, "unit": "nM"}, {"measurement": "Stability", "setting": "Plasma", "result": "Stable"}, {"measurement": "bioavailability", "setting": "[13]", "result": 1.5, "unit": "%"}]}
{"compound": "Cc1cc2[nH]ncc2cc1Cn1c(C(=O)OCCN(C)C)c(-c2ccc[nH]c2=O)c2c3occc3c(F)cc21.O=C(O)C(F)(F)F", "values": [{"measurement": "AUC", "setting": "Cynomolgus monkey [14]", "result": 10.7, "unit": "µM·h"}, {"measurement": "AUC", "setting": "Rattus norvegicus [15]", "result": 79, "unit": "µM·h"}, {"measurement": "EC50", "setting": "Hepatitis C virus", "result": 2, "unit": "nM"}]}
{"compound": "Nc1cc(Cn2c(C(=O)O)c(-c3ccc[nH]c3=O)c3c4occc4c(F)cc32)c2ccccc2n1", "values": [{"measurement": "AUC(0-t) at 6 h", "setting": "[8]", "result": 24, "unit": "µM·h"}, {"measurement": "AUC(0-t) at 6 h", "setting": "[16]", "result": 0.4, "unit": "µM·h"}, {"measurement": "IC50", "setting": "[1]", "result": 4, "unit": "nM"}, {"measurement": "EC50", "setting": "Hepatitis C virus", "result": 6, "unit": "nM"}]}
{"compound": "Nc1n[nH]c2cc(F)c(Cn3c(C(=O)O)c(-c4ccc[nH]c4=O)c4c5occc5c(F)cc43)cc12", "values": [{"measurement": "AUC(0-t) at 6 h", "setting": "[8]", "result": 2.1, "unit": "µM·h"}, {"measurement": "IC50", "setting": "[1]", "result": 4, "unit": "nM"}, {"measurement": "EC50", "setting": "Hepatitis C virus", "result": 3, "unit": "nM"}]}
